# Source: ChEMBL document CHEMBL4689842, “EUbOPEN Chemogenomics Library wave 1” (2021)
# Tested on: HEK-293T
# Test: Multiplex assay against HEK293T;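 for Population Tubulin-Different-Phenotype (%): share of the cells with healthy nuclei that show this phenotype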
# Type: toxicity, cell-based
# Details: human
# In short: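 Per cents of healthy-nucleus cells form the tubulin, mitochondrial-mass and membrane-permeability phenotype values. Live cells were stained at seeding with Hoechst33342, BioTracker Green Microtubule Cytoskeleton Dye, MitoTracker Red and Annexin V Alexa Fluor 680. After compound addition they were imaged on a CQ1 microscope at 37°C and 5% CO2, and CellPathfinder machine-learning gating split them into Hoechst high-intensity objects or normal cells, normal cells into healthy, pyknosed or fragmented nuclei, and pyknosed cells into mitotic or apoptotic.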
# [1] = 12 h, 1 µM, compound concentration 1 uM, replicate 1
# [2] = 12 h, 1 µM, compound concentration 1 uM, replicate 2
# [3] = 12 h, 10 µM, compound concentration 10 uM, replicate 1
# [4] = 12 h, 10 µM, compound concentration 10 uM, replicate 2
# [5] = 24 h, 1 µM, compound concentration 1 uM, replicate 1
# [6] = 24 h, 1 µM, compound concentration 1 uM, replicate 2
# [7] = 24 h, 10 µM, compound concentration 10 uM, replicate 1
# [8] = 24 h, 10 µM, compound concentration 10 uM, replicate 2
compound,measurement,setting,value
CC(C)CC(=O)Nc1[nH]nc2c1CN(C(=O)C1CCN(C)CC1)C2(C)C [PHA-793887],Population Apoptotic (%),[1],21%
same,Population Fragmented Nuclei (%),[1],10%
same,Population Healthy Nuclei (%),[1],72%
same,Population Hoechst High Intensity Objects (%),[1],8%
same,Population Membrane Permeable-Phenotype (%),[1],5%
same,Population Mitochondria Different-Phenotype (%),[1],4%
same,Population Mitotic Cells (%),[1],78%
same,Population Normal (%),[1],91%
same,Population Pyknosed Nuclei (%),[1],17%
same,Population Tubulin-Different-Phenotype (%),[1],2%
same,Total Cell Count,[1],604
same,Population Apoptotic (%),[2],20%
same,Population Fragmented Nuclei (%),[2],9%
same,Population Healthy Nuclei (%),[2],87%
same,Population Hoechst High Intensity Objects (%),[2],2%
same,Population Membrane Permeable-Phenotype (%),[2],1%
same,Population Mitochondria Different-Phenotype (%),[2],6%
same,Population Mitotic Cells (%),[2],80%
same,Population Normal (%),[2],97%
same,Population Pyknosed Nuclei (%),[2],3%
same,Population Tubulin-Different-Phenotype (%),[2],4%
same,Total Cell Count,[2],1420
same,Population Apoptotic (%),[3],21%
same,Population Fragmented Nuclei (%),[3],13%
same,Population Healthy Nuclei (%),[3],69%
same,Population Hoechst High Intensity Objects (%),[3],12%
same,Population Membrane Permeable-Phenotype (%),[3],2%
same,Population Mitochondria Different-Phenotype (%),[3],7%
same,Population Mitotic Cells (%),[3],78%
same,Population Normal (%),[3],87%
same,Population Pyknosed Nuclei (%),[3],16%
same,Population Tubulin-Different-Phenotype (%),[3],3%
same,Total Cell Count,[3],585
same,Population Apoptotic (%),[4],25%
same,Population Fragmented Nuclei (%),[4],7%
same,Population Healthy Nuclei (%),[4],89%
same,Population Hoechst High Intensity Objects (%),[4],5%
same,Population Membrane Permeable-Phenotype (%),[4],0%
same,Population Mitotic Cells (%),[4],74%
same,Population Normal (%),[4],94%
same,Population Pyknosed Nuclei (%),[4],2%
same,Population Tubulin-Different-Phenotype (%),[4],2%
same,Total Cell Count,[4],1190
same,Population Apoptotic (%),[5],27%
same,Population Fragmented Nuclei (%),[5],9%
same,Population Healthy Nuclei (%),[5],81%
same,Population Hoechst High Intensity Objects (%),[5],4%
same,Population Membrane Permeable-Phenotype (%),[5],7%
same,Population Mitochondria Different-Phenotype (%),[5],3%
same,Population Mitotic Cells (%),[5],72%
same,Population Normal (%),[5],95%
same,Population Pyknosed Nuclei (%),[5],9%
same,Population Tubulin-Different-Phenotype (%),[5],4%
same,Total Cell Count,[5],638
same,Population Apoptotic (%),[6],11%
same,Population Fragmented Nuclei (%),[6],23%
same,Population Healthy Nuclei (%),[6],72%
same,Population Hoechst High Intensity Objects (%),[6],3%
same,Population Membrane Permeable-Phenotype (%),[6],2%
same,Population Mitochondria Different-Phenotype (%),[6],2%
same,Population Mitotic Cells (%),[6],88%
same,Population Normal (%),[6],96%
same,Population Pyknosed Nuclei (%),[6],3%
same,Population Tubulin-Different-Phenotype (%),[6],6%
same,Total Cell Count,[6],1935
same,Population Apoptotic (%),[7],25%
same,Population Fragmented Nuclei (%),[7],13%
same,Population Healthy Nuclei (%),[7],70%
same,Population Hoechst High Intensity Objects (%),[7],15%
same,Population Membrane Permeable-Phenotype (%),[7],4%
same,Population Mitochondria Different-Phenotype (%),[7],7%
same,Population Mitotic Cells (%),[7],75%
same,Population Normal (%),[7],84%
same,Population Pyknosed Nuclei (%),[7],15%
same,Population Tubulin-Different-Phenotype (%),[7],8%
same,Total Cell Count,[7],545
same,Population Apoptotic (%),[8],36%
same,Population Fragmented Nuclei (%),[8],11%
same,Population Healthy Nuclei (%),[8],86%
same,Population Hoechst High Intensity Objects (%),[8],4%
same,Population Membrane Permeable-Phenotype (%),[8],1%
same,Population Mitotic Cells (%),[8],63%
same,Population Normal (%),[8],95%
same,Population Pyknosed Nuclei (%),[8],2%
same,Population Tubulin-Different-Phenotype (%),[8],4%
same,Total Cell Count,[8],1297
